# Laboratory results from paper PMC9563295 (Journal of the American Chemical Society, 2022).
# Numbered stars: 1 amine (or outer) side, 2 acyl side, 3 side chain; on linkers, the order of the positions; unused ones are H or OH. Bridge positions count the residues as written; N and C are the ends. Square brackets hold non-standard residues; d marks the D form. Peptide text beside a SMILES is read from it. ξ: configuration not given here. ξβ3hPhg = O=C(CC(N[*:1])c1ccccc1)[*:2]; ξPhg = NC(C(=O)O)c1ccccc1; βAla = NCCC(=O)O
# Key:
# [1] = molecular target: hEGF–hEGFR interaction (Homo sapiens, UniProt P00533); test: hEGFR inhibition assay using AlphaLISA; format: biochemical; settings: for fold increase of IC50 compared to the parent peptide: mutant vs parent L2β, D3β or D4β
# Chain of hEGF–hEGFR interaction (P00533 25-645 limits assumed): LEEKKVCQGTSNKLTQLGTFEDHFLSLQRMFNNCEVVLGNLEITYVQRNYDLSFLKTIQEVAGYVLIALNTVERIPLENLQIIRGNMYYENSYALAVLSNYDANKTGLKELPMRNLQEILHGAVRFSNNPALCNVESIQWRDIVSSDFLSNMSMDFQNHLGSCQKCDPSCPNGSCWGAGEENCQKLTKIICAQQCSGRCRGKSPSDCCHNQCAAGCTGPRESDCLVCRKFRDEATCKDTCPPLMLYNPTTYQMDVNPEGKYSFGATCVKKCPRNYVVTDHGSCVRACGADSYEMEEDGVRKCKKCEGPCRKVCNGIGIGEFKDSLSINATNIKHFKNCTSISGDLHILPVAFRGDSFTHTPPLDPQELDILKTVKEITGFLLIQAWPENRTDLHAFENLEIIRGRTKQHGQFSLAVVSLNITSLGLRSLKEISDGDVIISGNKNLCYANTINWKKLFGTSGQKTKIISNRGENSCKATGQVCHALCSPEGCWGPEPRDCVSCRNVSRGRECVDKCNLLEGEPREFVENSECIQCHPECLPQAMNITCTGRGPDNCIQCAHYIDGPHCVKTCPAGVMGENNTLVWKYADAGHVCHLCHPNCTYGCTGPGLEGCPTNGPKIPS
# [2] = molecular target: hEGFR (Homo sapiens, UniProt P00533); test: Binding kinetics analysis by surface plasmon resonance; settings: KD compared with 2D and 18D
# Chain of hEGFR (P00533 25-1210): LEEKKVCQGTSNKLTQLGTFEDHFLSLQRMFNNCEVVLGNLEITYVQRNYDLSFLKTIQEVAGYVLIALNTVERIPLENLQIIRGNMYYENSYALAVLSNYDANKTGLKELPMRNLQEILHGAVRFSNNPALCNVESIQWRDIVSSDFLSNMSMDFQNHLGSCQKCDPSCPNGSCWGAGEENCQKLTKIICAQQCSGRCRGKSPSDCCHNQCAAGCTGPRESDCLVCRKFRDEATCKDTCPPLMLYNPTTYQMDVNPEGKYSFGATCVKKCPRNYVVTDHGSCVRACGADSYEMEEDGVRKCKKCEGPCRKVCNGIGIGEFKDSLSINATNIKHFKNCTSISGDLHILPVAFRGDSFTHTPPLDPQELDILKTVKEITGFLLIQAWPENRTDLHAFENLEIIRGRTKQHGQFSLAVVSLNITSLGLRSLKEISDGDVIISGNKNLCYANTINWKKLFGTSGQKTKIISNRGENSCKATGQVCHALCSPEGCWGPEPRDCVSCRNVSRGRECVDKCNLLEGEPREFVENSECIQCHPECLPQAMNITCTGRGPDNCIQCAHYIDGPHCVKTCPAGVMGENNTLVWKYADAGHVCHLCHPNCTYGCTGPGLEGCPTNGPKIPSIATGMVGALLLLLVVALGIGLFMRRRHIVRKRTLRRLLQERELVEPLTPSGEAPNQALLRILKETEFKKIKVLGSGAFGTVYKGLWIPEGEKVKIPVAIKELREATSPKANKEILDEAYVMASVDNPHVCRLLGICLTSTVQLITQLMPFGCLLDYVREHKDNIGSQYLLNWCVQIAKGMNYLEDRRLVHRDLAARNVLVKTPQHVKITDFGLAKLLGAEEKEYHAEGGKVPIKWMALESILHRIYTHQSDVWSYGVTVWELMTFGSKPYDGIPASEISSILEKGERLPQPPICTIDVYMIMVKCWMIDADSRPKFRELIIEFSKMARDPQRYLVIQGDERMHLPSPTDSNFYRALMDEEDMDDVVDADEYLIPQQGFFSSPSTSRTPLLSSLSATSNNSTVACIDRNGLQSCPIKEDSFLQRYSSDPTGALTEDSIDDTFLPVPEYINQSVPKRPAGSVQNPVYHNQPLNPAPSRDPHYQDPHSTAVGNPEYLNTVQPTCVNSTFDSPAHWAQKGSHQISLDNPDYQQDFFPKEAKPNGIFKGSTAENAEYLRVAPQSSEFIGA
# [3] = Serum stability assay; format: in vitro ADME; settings: human serum, 37 °C; mutant vs parent L2β or D4β
# Method in brief: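 Test peptides (parents plus Ala, backbone-shortening and sidechain-deletion mutants) incubated in human serum at 37 °C for up to 72 h. Percentage of remaining peptide over time estimated by LC/MS, and half-life (t1/2) derived from the decay.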
smiles,measurement,setting,value
"CC(C)C[C@@H]1NC(=O)CC(c2ccccc2)NC(=O)[C@H](CC(C)C)NC(=O)[C@H](Cc2ccc(O)cc2)NC(=O)CSC[C@@H](C(=O)NCC(N)=O)NC(=O)[C@H](Cc2ccc(O)cc2)NC(=O)[C@H](CC(C)C)NC(=O)[C@H](Cc2ccc(O)cc2)NC(=O)[C@H](CCCNC(=N)N)NC(=O)[C@H](CC(N)=O)NC(=O)[C@@H]2CCCN2C(=O)CC(c2ccccc2)NC(=O)[C@H](CCCNC(=N)N)NC(=O)[C@H](CCCNC(=N)N)NC(=O)C(c2ccccc2)NC(=O)[C@H](Cc2ccc(O)cc2)NC1=O (stereo partly drawn) [L2α.2, ^AcYL^βXLYXRR^βXPNRYLYCG-NH2] ({CH2CO}-YL[ξβ3hPhg]LY[ξPhg]RR[ξβ3hPhg]PNRYLYCG-NH2; thioether N-16)",fold increase of IC50 compared to the parent peptide,[1],460 fold
"CC(C)[C@@H]1NC(=O)[C@H](CCCNC(=N)N)NC(=O)[C@H](Cc2ccc(O)cc2)NC(=O)[C@H](C(C)C)NC(=O)[C@H](C(C)C)NC(=O)[C@H](CCCNC(=N)N)NC(=O)[C@H](CC(=O)O)NC(=O)[C@H](CC(=O)O)NC(=O)CNC(=O)[C@H](Cc2ccc(O)cc2)NC(=O)[C@H](Cc2ccc(O)cc2)NC(=O)[C@H](Cc2ccccc2)NC(=O)[C@@H](Cc2ccc(O)cc2)NC(=O)CSC[C@@H](C(=O)NCC(N)=O)NC(=O)C(c2ccccc2)NC1=O (stereo partly drawn) [D4α, ^AcyFYYGDDRVVYRVXCG-NH2] ({CH2CO}-[dY]FYYGDDRVVYRV[ξPhg]CG-NH2; thioether N-15)",PPI inhibitory activity against hEGF–hEGFR interaction (in words),[1],complete loss of the activity
CC(C)[C@@H]1NC(=O)[C@H](CCCNC(=N)N)NC(=O)[C@H](Cc2ccc(O)cc2)NC(=O)[C@H](C(C)C)NC(=O)[C@H](C(C)C)NC(=O)[C@H](CCCNC(=N)N)NC(=O)[C@H](CC(=O)O)NC(=O)[C@H](CC(=O)O)NC(=O)CCNC(=O)[C@H](Cc2ccc(O)cc2)NC(=O)[C@H](Cc2ccc(O)cc2)NC(=O)[C@H](Cc2ccccc2)NC(=O)[C@@H](Cc2ccc(O)cc2)NC(=O)CSC[C@@H](C(=O)NCC(N)=O)NC(=O)CC(c2ccccc2)NC1=O (stereo partly drawn) [D4β] ({CH2CO}-[dY]FYY[βAla]DDRVVYRV[ξβ3hPhg]CG-NH2; thioether N-15),fold stronger binding affinity in comparison with 2D and 18D,[2],approximately 10 fold
"CC(C)C[C@@H]1NC(=O)CC(c2ccccc2)NC(=O)[C@H](CC(C)C)NC(=O)[C@H](Cc2ccc(O)cc2)NC(=O)CSC[C@@H](C(=O)NCC(N)=O)NC(=O)[C@H](Cc2ccc(O)cc2)NC(=O)[C@H](CC(C)C)NC(=O)[C@H](Cc2ccc(O)cc2)NC(=O)[C@H](CCCNC(=N)N)NC(=O)[C@H](CC(N)=O)NC(=O)[C@@H]2CCCN2C(=O)CC(c2ccccc2)NC(=O)[C@H](CCCNC(=N)N)NC(=O)[C@H](CCCNC(=N)N)NC(=O)CCNC(=O)[C@H](Cc2ccc(O)cc2)NC1=O (stereo partly drawn) [L2βG.2, ^AcYL^βXLY^βGRR^βXPNRYLYCG-NH2] ({CH2CO}-YL[ξβ3hPhg]LY[βAla]RR[ξβ3hPhg]PNRYLYCG-NH2; thioether N-16)",fold increase of IC50 compared to the parent peptide,[1],1270 fold
"CC(C)C[C@H](NC(=O)CNC(=O)[C@H](CCCNC(=N)N)NC(=O)CC(NC(=O)[C@@H]1CSCC(=O)N[C@H](Cc2ccc(O)cc2)C(=O)N[C@@H](C(C)C)C(=O)N[C@@H](Cc2ccc(O)cc2)C(=O)N1)c1ccccc1)C(=O)N[C@@H](CC(=O)O)C(=O)N1CCC[C@H]1C(=O)N[C@@H](CCCNC(=N)N)C(=O)N[C@@H](CC(C)C)C(=O)N[C@@H](CO)C(=O)N[C@@H](CCCNC(=N)N)C(=O)N[C@@H](Cc1ccccc1)C(=O)N[C@@H](CO)C(=O)NCC(N)=O (stereo partly drawn) [D2β, ^AcyVYC^βXRGLDPRLSRFSG-NH2] ({CH2CO}-[dY]VYC[ξβ3hPhg]RGLDPRLSRFSG-NH2; thioether N-4)",PPI inhibitory activity against hEGF–hEGFR interaction (in words),[1],no inhibitory activity
CC(C)[C@@H]1NC(=O)[C@H](CCCNC(=N)N)NC(=O)[C@H](Cc2ccc(O)cc2)NC(=O)[C@H](C(C)C)NC(=O)[C@H](C(C)C)NC(=O)[C@H](CCCNC(=N)N)NC(=O)[C@H](CC(=O)O)NC(=O)[C@H](CC(=O)O)NC(=O)[C@H](C)NC(=O)[C@H](Cc2ccc(O)cc2)NC(=O)[C@H](Cc2ccc(O)cc2)NC(=O)[C@H](Cc2ccccc2)NC(=O)[C@@H](Cc2ccc(O)cc2)NC(=O)CSC[C@@H](C(=O)NCC(N)=O)NC(=O)CC(c2ccccc2)NC1=O (stereo partly drawn) [D4A.1] ({CH2CO}-[dY]FYYADDRVVYRV[ξβ3hPhg]CG-NH2; thioether N-15),fold lower t1/2 than the parent peptide,[3],26 fold
CC(C)[C@@H]1NC(=O)[C@H](CCCNC(=N)N)NC(=O)[C@H](Cc2ccc(O)cc2)NC(=O)[C@H](C(C)C)NC(=O)[C@H](C(C)C)NC(=O)[C@H](CCCNC(=N)N)NC(=O)[C@H](CC(=O)O)NC(=O)[C@H](CC(=O)O)NC(=O)CCNC(=O)[C@H](Cc2ccc(O)cc2)NC(=O)[C@H](Cc2ccc(O)cc2)NC(=O)[C@H](Cc2ccccc2)NC(=O)[C@@H](Cc2ccc(O)cc2)NC(=O)CSC[C@@H](C(=O)NCC(N)=O)NC(=O)[C@H](C)NC1=O [D4A.2] ({CH2CO}-[dY]FYY[βAla]DDRVVYRVACG-NH2; thioether N-15),fold lower t1/2 than the parent peptide,[3],2.6 fold
CC(C)[C@@H]1NC(=O)[C@H](CCCNC(=N)N)NC(=O)[C@H](Cc2ccc(O)cc2)NC(=O)[C@H](C(C)C)NC(=O)[C@H](C(C)C)NC(=O)[C@H](CCCNC(=N)N)NC(=O)[C@H](CC(=O)O)NC(=O)[C@H](CC(=O)O)NC(=O)CCNC(=O)[C@H](Cc2ccc(O)cc2)NC(=O)[C@H](Cc2ccc(O)cc2)NC(=O)[C@H](Cc2ccccc2)NC(=O)[C@@H](Cc2ccc(O)cc2)NC(=O)CSC[C@@H](C(=O)NCC(N)=O)NC(=O)CCNC1=O [D4βG] ({CH2CO}-[dY]FYY[βAla]DDRVVYRV[βAla]CG-NH2; thioether N-15),fold increase of IC50 compared to the parent peptide,[1],2.2 fold
CC(C)C[C@@H]1NC(=O)[C@H](C)NC(=O)[C@H](CC(C)C)NC(=O)[C@H](Cc2ccc(O)cc2)NC(=O)CSC[C@@H](C(=O)NCC(N)=O)NC(=O)[C@H](Cc2ccc(O)cc2)NC(=O)[C@H](CC(C)C)NC(=O)[C@H](Cc2ccc(O)cc2)NC(=O)[C@H](CCCNC(=N)N)NC(=O)[C@H](CC(N)=O)NC(=O)[C@@H]2CCCN2C(=O)[C@H](C)NC(=O)[C@H](CCCNC(=N)N)NC(=O)[C@H](CCCNC(=N)N)NC(=O)[C@H](C)NC(=O)[C@H](Cc2ccc(O)cc2)NC1=O [L2A] ({CH2CO}-YLALYARRAPNRYLYCG-NH2; thioether N-16),fold lower t1/2 than the parent peptide,[3],approximately 10 fold
"CC(C)C[C@@H]1NC(=O)CC(c2ccccc2)NC(=O)[C@H](CC(C)C)NC(=O)[C@H](Cc2ccc(O)cc2)NC(=O)CSC[C@@H](C(=O)NCC(N)=O)NC(=O)[C@H](Cc2ccc(O)cc2)NC(=O)[C@H](CC(C)C)NC(=O)[C@H](Cc2ccc(O)cc2)NC(=O)[C@H](CCCNC(=N)N)NC(=O)[C@H](CC(N)=O)NC(=O)[C@@H]2CCCN2C(=O)CC(c2ccccc2)NC(=O)[C@H](CCCNC(=N)N)NC(=O)[C@H](CCCNC(=N)N)NC(=O)CC(c2ccccc2)NC(=O)[C@H](Cc2ccc(O)cc2)NC1=O (stereo partly drawn) [L2β, ^AcYL^βXLY^βXRR^βXPNRYLYCG-NH2] ({CH2CO}-YL[ξβ3hPhg]LY[ξβ3hPhg]RR[ξβ3hPhg]PNRYLYCG-NH2; thioether N-16)",fold stronger binding affinity in comparison with 2D and 18D,[2],approximately 10 fold
CC(C)[C@@H]1NC(=O)[C@H](CCCNC(=N)N)NC(=O)[C@H](Cc2ccc(O)cc2)NC(=O)[C@H](C(C)C)NC(=O)[C@H](C(C)C)NC(=O)[C@H](CCCNC(=N)N)NC(=O)[C@H](CC(=O)O)NC(=O)[C@H](CC(=O)O)NC(=O)[C@H](C)NC(=O)[C@H](Cc2ccc(O)cc2)NC(=O)[C@H](Cc2ccc(O)cc2)NC(=O)[C@H](Cc2ccccc2)NC(=O)[C@@H](Cc2ccc(O)cc2)NC(=O)CSC[C@@H](C(=O)NCC(N)=O)NC(=O)[C@H](C)NC1=O [D4A] ({CH2CO}-[dY]FYYADDRVVYRVACG-NH2; thioether N-15),PPI inhibitory activity against hEGF–hEGFR interaction (in words),[1],complete loss of the activity
CC(C)[C@@H]1NC(=O)[C@H](CCCNC(=N)N)NC(=O)[C@H](Cc2ccc(O)cc2)NC(=O)[C@H](C(C)C)NC(=O)[C@H](C(C)C)NC(=O)[C@H](CCCNC(=N)N)NC(=O)[C@H](CC(=O)O)NC(=O)[C@H](CC(=O)O)NC(=O)CNC(=O)[C@H](Cc2ccc(O)cc2)NC(=O)[C@H](Cc2ccc(O)cc2)NC(=O)[C@H](Cc2ccccc2)NC(=O)[C@@H](Cc2ccc(O)cc2)NC(=O)CSC[C@@H](C(=O)NCC(N)=O)NC(=O)CC(c2ccccc2)NC1=O (stereo partly drawn) [D4α.1] ({CH2CO}-[dY]FYYGDDRVVYRV[ξβ3hPhg]CG-NH2; thioether N-15),fold lower t1/2 than the parent peptide,[3],2 fold
